In the RNAGym collection of RNA variant scans (doi:10.1038/s41586-018-0170-7):

B1: tRNA (parent)
chain: GUUCCGUUGGCGUAAUGGUAACGCGUCUCCCUCCUAAGGAGAAGACUGCGGGUUCGAGUCCCGUACGGAACG

Variants of: B1
Assay: yeast fitness, log relative to wild type (ln ratio); higher = fitter; tRNA-Arg(CCU), competitive growth, 37 C, 1 M NaCl
Method in brief: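 Fitness is the natural log of each genotype's generations divided by the wild type's. Generations were derived as OD-scaled log2 output/input frequency from 125 bp paired-end Illumina counts, weighting replicates by inverse variance. Pools of the tRNA-Arg(CCU) variant library, on a HIS3 centromeric plasmid in BY4742 lacking the chromosomal gene, grew ~6.5 generations (~26.5 h) in SC-HIS 1M NaCl at 37 °C after 4 generations in SC-HIS at 30 °C.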

Question: With AUUCCUUUGGCGUAAUGGUAACGCGUCUCCCUCCUAAGGAGACGACUGCGGGUUCGAGUCCCGUAAGGGGUG as the variant, how does the “yeast fitness (ln)” value read?
Answer: The value was -0.348.

Question: For AUUCCUUUGGCGUAAUGGUAACGCGUCUCCCUCCUAAGGAGAAGACUGCGGGUUCGAGUCCCGUACGGGGUG, which “yeast fitness (ln)” value is on record?
Answer: Its value is -0.247.

Question: With AUUCCUUUGGCGUAAUGGUAACGCGUUUCCCUCCUAAGGAGACGAUUGCGGGUUCGAGUCCCGUAAGGAACG as the variant, how does the “yeast fitness (ln)” value read?
Answer: Its value is -0.168.

Question: Which “yeast fitness (ln)” value does the source give for AUUCCUUUGGCGUAAUGGUAACGCGUCUCCCUCCUAAGGAGACGAUUGCGGGUUCGAGUCCCGUAUGGAGUG here?
Answer: The value was -0.278.

Question: With AUUCCUUUGGCGUAAUGGUAACGCGUUUCCCUCCUAAGGAGACGACUGCGGGUUCGAGUCCCGUACGGAGCG as the variant, how does the “yeast fitness (ln)” value read?
Answer: The value was -0.439.

Question: With AUUCCUUUGGCGUAAUGGUAACGCGUUUCCCUCCUAAGGAGACGACUGCGGGUUCGAGUCCCGUACGGAUCG as the variant, how does the “yeast fitness (ln)” value read?
Answer: Its value is -0.331.

Question: Which “yeast fitness (ln)” value does the source give for AUUCCUUUGGCGUAAUGGUAACGCGUCUCCCUCCUAAGGAGACGACUGCGGGUUCGAGUCCCGUAUGGAUUG here?
Answer: Its value is -0.38.

Question: With AUUCCUUUGGCGUAAUGGUAACGCGUUUCCCUCCUAAGGAGACGAUUGCGGGUUCGAGUCCCGUACGGGUUG as the variant, how does the “yeast fitness (ln)” value read?
Answer: Its value is -0.475.

Question: Which “yeast fitness (ln)” value does the source give for AUUCCUUUGGCGUAAUGGUAACGCGUUUCCCUCCUAAGGAGACGACUGCGGGUUCGAGUCCCGUACGGAUUG here?
Answer: Its value is -0.341.

Question: Which “yeast fitness (ln)” value does the source give for AUUCCUUUGGCGUAAUGGUAACGCGUCUCCCUCCUAAGGAGACGACUGCGGGUUCGAGUCCCGUAAGGGAUG here?
Answer: Its value is -0.863.

Question: Which “yeast fitness (ln)” value does the source give for AUUCCUUUGGCGUAAUGGUAACGCGUCUCCCUCCUAAGGAGAAGACUGCGGGUUCGAGUCCCGUACGGAGUG here?
Answer: Its value is -0.148.

Question: With AUUCCUUUGGCGUAAUGGUAACGCGUCUCCCUCCUAAGGAGACGAUUGCGGGUUCGAGUCCCGUAUGGAUUG as the variant, how does the “yeast fitness (ln)” value read?
Answer: The value was -0.432.

Question: With AUUCCUUUGGCGUAAUGGUAACGCGUCUCCCUCCUAAGGAGACGACUGCGGGUUCGAGUCCCGUAUGGAUCG as the variant, how does the “yeast fitness (ln)” value read?
Answer: Its value is -0.212.

Question: For AUUCCUUUGGCGUAAUGGUAACGCGUCUCCCUCCUAAGGAGACGACUGCGGGUUCGAGUCCCGUAUGGAGCG, which “yeast fitness (ln)” value is on record?
Answer: Its value is -0.339.

Question: With AUUCCUUUGGCGUAAUGGUAACGCGUUUCCCUCCUAAGGAGACGAUUGCGGGUUCGAGUCCCGUAAGGGGCG as the variant, how does the “yeast fitness (ln)” value read?
Answer: The value was -0.432.

Question: For AUUCCUUUGGCGUAAUGGUAACGCGUUUCCCUCCUAAGGAGACGACUGCGGGUUCGAGUCCCGUACGGGUUG, which “yeast fitness (ln)” value is on record?
Answer: Its value is -0.58.

Question: Which “yeast fitness (ln)” value does the source give for AUUCCUUUGGCGUAAUGGUAACGCGUCUCCCUCCUAAGGAGACGAUUGCGGGUUCGAGUCCCGUAUGGGUUG here?
Answer: Its value is -0.429.

Question: Which “yeast fitness (ln)” value does the source give for AUUCCUUUGGCGUAAUGGUAACGCGUCUCCCUCCUAAGGAGACGAUUGCGGGUUCGAGUCCCGUAAGGAGCG here?
Answer: Its value is -0.17.

Question: Which “yeast fitness (ln)” value does the source give for AUUCCUUUGGCGUAAUGGUAACGCGUCUCCCUCCUAAGGAGACGAUUGCGGGUUCGAGUCCCGUAAGGAUCG here?
Answer: Its value is -0.242.

Question: For AUUCCUUUGGCGUAAUGGUAACGCGUCUCCCUCCUAAGGAGACGAUUGCGGGUUCGAGUCCCGUAAGGGGUG, which “yeast fitness (ln)” value is on record?
Answer: Its value is -0.393.

Question: Which “yeast fitness (ln)” value does the source give for AUUCCUUUGGCGUAAUGGUAACGCGUCUCCCUCCUAAGGAGACGACUGCGGGUUCGAGUCCCGUAAGGAACG here?
Answer: Its value is -0.19.

Question: Which “yeast fitness (ln)” value does the source give for AUUCCUUUGGCGUAAUGGUAACGCGUCUCCCUCCUAAGGAGACGACUGCGGGUUCGAGUCCCGUAUGGAACG here?
Answer: Its value is -0.232.

Question: With AUUCCUUUGGCGUAAUGGUAACGCGUUUCCCUCCUAAGGAGACGACUGCGGGUUCGAGUCCCGUACGGGGUG as the variant, how does the “yeast fitness (ln)” value read?
Answer: Its value is -0.34.

Question: With AUUCCUUUGGCGUAAUGGUAACGCGUCUCCCUCCUAAGGAGACGACUGCGGGUUCGAGUCCCGUAUGGGUUG as the variant, how does the “yeast fitness (ln)” value read?
Answer: Its value is -0.433.

Question: With AUUCCUUUGGCGUAAUGGUAACGCGUCUCCCUCCUAAGGAGACGAUUGCGGGUUCGAGUCCCGUAUGGAACG as the variant, how does the “yeast fitness (ln)” value read?
Answer: Its value is -0.286.

Question: Which “yeast fitness (ln)” value does the source give for AUUCCUUUGGCGUAAUGGUAACGCGUCUCCCUCCUAAGGAGAAGACUGCGGGUUCGAGUCCCGUACGGAGCG here?
Answer: The value was -0.192.

Question: For AUUCCUUUGGCGUAAUGGUAACGCGUCUCCCUCCUAAGGAGAAGACUGCGGGUUCGAGUCCCGUACGGAUCG, which “yeast fitness (ln)” value is on record?
Answer: Its value is -0.156.

Question: For AUUCCUUUGGCGUAAUGGUAACGCGUUUCCCUCCUAAGGAGACGACUGCGGGUUCGAGUCCCGUACGGGAUG, which “yeast fitness (ln)” value is on record?
Answer: The value was -0.557.

Question: For AUUCCUUUGGCGUAAUGGUAACGCGUCUCCCUCCUAAGGAGACGACUGCGGGUUCGAGUCCCGUAAGGAAUG, which “yeast fitness (ln)” value is on record?
Answer: Its value is -0.0965.

Question: With AUUCCUUUGGCGUAAUGGUAACGCGUUUCCCUCCUAAGGAGACGAUUGCGGGUUCGAGUCCCGUACGGGGUG as the variant, how does the “yeast fitness (ln)” value read?
Answer: Its value is -0.414.

Question: For AUUCCUUUGGCGUAAUGGUAACGCGUCUCCCUCCUAAGGAGACGAUUGCGGGUUCGAGUCCCGUACGGAAUG, which “yeast fitness (ln)” value is on record?
Answer: Its value is -0.174.

Question: Which “yeast fitness (ln)” value does the source give for AUUCCUUUGGCGUAAUGGUAACGCGUCUCCCUCCUAAGGAGAAGACUGCGGGUUCGAGUCCCGUACGGAUUG here?
Answer: Its value is -0.213.

Question: For AUUCCUUUGGCGUAAUGGUAACGCGUCUCCCUCCUAAGGAGACGAUUGCGGGUUCGAGUCCCGUAAGGGAUG, which “yeast fitness (ln)” value is on record?
Answer: Its value is -0.198.

Question: With AUUCCUUUGGCGUAAUGGUAACGCGUCUCCCUCCUAAGGAGACGACUGCGGGUUCGAGUCCCGUAAGGAGUG as the variant, how does the “yeast fitness (ln)” value read?
Answer: Its value is -0.517.

Question: Which “yeast fitness (ln)” value does the source give for AUUCCUUUGGCGUAAUGGUAACGCGUCUCCCUCCUAAGGAGACGACUGCGGGUUCGAGUCCCGUAAGGGUUG here?
Answer: Its value is -0.344.

Question: With AUUCCUUUGGCGUAAUGGUAACGCGUCUCCCUCCUAAGGAGACGAUUGCGGGUUCGAGUCCCGUAUGGAGCG as the variant, how does the “yeast fitness (ln)” value read?
Answer: Its value is -0.261.

Question: With AUUCCUUUGGCGUAAUGGUAACGCGUCUCCCUCCUAAGGAGACGAUUGCGGGUUCGAGUCCCGUAUGGAUCG as the variant, how does the “yeast fitness (ln)” value read?
Answer: Its value is -0.259.
